The text below walks through data of ChEMBL document CHEMBL2424574, “Structure-activity relationships and pharmacophore model of a noncompetitive pyrazoline containing class of GluN2C/GluN2D selective antagonists” (J Med Chem, 2013).

The test system of one data set is Plasma. The experiment in a line: Metabolic stability in rat plasma after 2 hrs. It counts as ADME, cell-free. Put shortly:
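Stability followed in human, rat or mouse plasma over a 2-hour time course.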

A further data set deals with Mu-type opioid receptor (Homo sapiens, UniProt P35372). The experiment in a line: Inhibition of mu-type opioid receptor (unknown origin). The essentials:
(§1)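 Radioligand panel screening was run through the NIMH Psychoactive Drug Screening Program with compounds at 5 µM.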

The target in data set [1] is 5-hydroxytryptamine receptor 6 (Homo sapiens, UniProt P50406). The experiment in a line: Inhibition of 5HT6 receptor (unknown origin). The essentials:
as §1

Data set [2] is filed under the species Homo sapiens. Kind of data set: Inhibition of GluN2D receptor L705F mutant (unknown origin).
For data set [3], the species on record is Homo sapiens. Kind of data set: Inhibition of GluN2D receptor A752V mutant (unknown origin).
Data set [4] is filed under the species Homo sapiens. The experiment in a line: Inhibition of GluN2D receptor Q801Y mutant (unknown origin).
Data set [5] is filed under the species Rattus norvegicus. Kind of data set: Selectivity ratio of IC50 for recombinant rat GluN2B receptor to IC50 for recombinant rat GluN2D receptor. Put shortly:
(§2)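 Rat GluN1 co-expressed with GluN2A, GluN2B or GluN2D in Xenopus oocytes. Two-electrode voltage clamp at −40 mV in 90 NaCl, 1 KCl, 0.5 BaCl2, 0.005 EDTA, 10 HEPES (mM), pH 7.4, 23 °C; final DMSO 0.1–0.05%. IC50s came from Hill fits to averaged composite concentration-response curves (5–24 oocytes, 2–4 frogs). Ratio is GluN2A or GluN2B IC50 over GluN2D IC50.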

The species entered for data set [6] is Rattus norvegicus. Kind of data set: Selectivity ratio of IC50 for recombinant rat GluN2A receptor to IC50 for recombinant rat GluN2D receptor. The essentials:
as §2

Data set [7] addresses Ionotropic glutamate receptor NMDA 1/2D (Homo sapiens) (UniProt Q05586+O15399). The settings on record: Oocyte, 1 uM.
For data set [8], the target named is P2X purinoceptor 2 (Rattus norvegicus) (UniProt P49653). Kind of data set: Inhibition of rat purinergic receptor P2X subunit-2 expressed in Xenopus laevis oocytes assessed as inhibition of ATP-induced current at 3 uM by two-electrode voltage clamp method; values are per cent of control. The settings on record: Oocyte. In general terms: Two-electrode voltage clamp is typically applied to oocytes expressing channels or transporters.

Data set [9] addresses Glutamate receptor ionotropic, kainate 1 (Homo sapiens) (UniProt P39086). Kind of data set: Inhibition of GluK1 receptor (unknown origin) expressed in Xenopus laevis oocytes assessed as inhibition of glutamate-induced current at 3 uM by two-electrode voltage clamp method; values are per cent of control. The settings on record: Oocyte.
The target in data set [10] is Glutamate receptor 4 (Homo sapiens) (UniProt P48058). The experiment in a line: Inhibition of GluA4 receptor (unknown origin) expressed in Xenopus laevis oocytes assessed as inhibition of glutamate-induced current at 3 uM by two-electrode voltage clamp method; values are per cent of control. The settings on record: Oocyte.
In data set [11] the target is Glutamate receptor 2 (Homo sapiens) (UniProt P42262). The experiment in a line: Inhibition of GluA2 receptor (unknown origin) expressed in Xenopus laevis oocytes assessed as inhibition of glutamate-induced current at 3 uM by two-electrode voltage clamp method; values are per cent of control. The note with it: Oocyte.
The target in data set [12] is Glutamate receptor 1 (Homo sapiens) (UniProt P42261). Kind of data set: Inhibition of GluA1 receptor (unknown origin) expressed in Xenopus laevis oocytes assessed as inhibition of glutamate-induced current at 3 uM by two-electrode voltage clamp method; values are per cent of control. The note with it: Oocyte.
In data set [13] the target is P2X purinoceptor 2 (Homo sapiens) (UniProt Q9UBL9). Kind of data set: Inhibition of human purinergic receptor P2X subunit-2 expressed in Xenopus laevis oocytes assessed as inhibition of ATP-induced current at 3 uM by two-electrode voltage clamp method; values are per cent of control. The settings on record: Oocyte.
A further data set concerns Oocyte. Kind of data set: Inhibition of gamma-aminobutyric acid receptor A […] (unknown origin) expressed in Xenopus laevis oocytes assessed as inhibition of GABA-induced current at 3 uM by two-electrode voltage clamp method; values are per cent of control. The settings on record: Homo sapiens.
The target of data set [14] is Nicotinic acetylcholine receptor alpha1/beta1/gamma/delta (Mus musculus) (UniProt P04756+P09690+P02716+P04760). Kind of data set: Inhibition of mouse nicotinic acetylcholine receptor subunit alpha1beta1gammadelta expressed in Xenopus laevis oocytes assessed as inhibition of acetylcholine-induced current at 3 uM by two-electrode voltage clamp method; values are per cent of control. The settings on record: Oocyte.

In data set [15] the test system is Liver microsomes. Kind of data set: Half life in human liver microsomes at 1 uM. Type of data set: ADME, Microsome. The essentials: (§3)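 Human liver microsomes 0.5 mg/mL in 100 mM potassium phosphate pH 7.4 with 5 mM MgCl2 and 1 μM test compound. Preincubated 3 min at 37 °C, then started with 1 mM NADPH, with a testosterone control in parallel. Sampled at 0, 10, 20, 30 and 60 min and quenched in cold acetonitrile/water with formic acid and internal standard. Percent remaining by LC-MS/MS (MRM) versus time 0. t1/2 = 0.693/k from the ln-remaining slope; CLint = k/protein concentration.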

In data set [16] the test system is Liver microsomes. The experiment in a line: Intrinsic clearance in human liver microsomes measured per mg of protein at 1 uM by LC-MS/MS analysis. It counts as ADME, Microsome. Put shortly: as §3
A general note: Liver microsomes are a subcellular fraction often used to study metabolism.

The test system of data set [17] is Liver microsomes. Kind of data set: Metabolic stability in human liver microsomes assessed as compound remaining at 1 uM after 60 mins by LC-MS/MS analysis. It counts as ADME, Microsome. The settings on record: 1 h. The essentials: as §3
The subject of data set [18] is Liver microsomes. Kind of data set: Metabolic stability in human liver microsomes assessed as compound remaining at 1 uM after 20 mins by LC-MS/MS analysis. It counts as ADME, Microsome. The essentials: as §3
Data set [19] has as its system MDCK. The experiment in a line: Permeability across basolateral to apical side in dog MDCK cells expressing MDR1 assessed as compound recovery at 5 uM after 120 mins by LC-MS/MS analysis. The note with it: 2 h. Type of data set: ADME, cell-based, Canis lupus familiaris. Put shortly:
(§4)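 MDR1-MDCK monolayers grown to confluence on collagen-coated polycarbonate membranes. Assay buffer was HBSS with 10 mM HEPES and 15 mM glucose, pH 7.4, and the receiver side also held 1% BSA. Monolayers were dosed apically (A-to-B) or basolaterally (B-to-A) at 5 μM, 37 °C, 5% CO2. Donor and receiver were sampled at 120 min, in duplicate, by LC-MS/MS (ESI). Papp and percent recovery were calculated from receiver/donor concentrations.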

Data set [20] relates to MDCK. The experiment in a line: Apparent permeability across basolateral to apical side in dog MDCK cells expressing MDR1 at 5 uM after 120 mins by LC-MS/MS analysis. The note with it: 2 h. It counts as ADME, cell-based, Canis lupus familiaris. Put shortly: as §4
Data set [21] concerns MDCK. Kind of data set: Permeability across apical to basolateral side in dog MDCK cells expressing MDR1 assessed as compound recovery at 5 uM after 120 mins by LC-MS/MS analysis. Type of data set: ADME, cell-based, Canis lupus familiaris. The settings on record: 2 h. Put shortly: as §4
Data set [22] relates to MDCK. Kind of data set: Apparent permeability across apical to basolateral side in dog MDCK cells expressing MDR1 at 5 uM after 120 mins by LC-MS/MS analysis. The note with it: 2 h. Type of data set: ADME, cell-based, Canis lupus familiaris. The essentials:
as §4

A short description of data set [23]: Aqueous solubility in DMSO buffer by nephelometric analysis. Type of data set: physicochemical. The settings on record: oocyte recording buffer; in the assay text read “oocyte recording buffer” for “DMSO buffer”. The essentials:
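Solubility measured by nephelometry in oocyte recording buffer: 90 mM NaCl, 1 KCl, 0.5 BaCl2, 0.005 EDTA, 10 HEPES, pH 7.4.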

In a further data set the target is Histamine H2 receptor (Homo sapiens, UniProt P25021). The experiment in a line: Inhibition of histamine H2 receptor (unknown origin). Put shortly:
as §1

Activity calls are given as the source filed them. The calls are words filed in the database; no cut-off is given here.

P2X purinoceptor 2 (Homo sapiens), sequence (Q9UBL9 whole entry): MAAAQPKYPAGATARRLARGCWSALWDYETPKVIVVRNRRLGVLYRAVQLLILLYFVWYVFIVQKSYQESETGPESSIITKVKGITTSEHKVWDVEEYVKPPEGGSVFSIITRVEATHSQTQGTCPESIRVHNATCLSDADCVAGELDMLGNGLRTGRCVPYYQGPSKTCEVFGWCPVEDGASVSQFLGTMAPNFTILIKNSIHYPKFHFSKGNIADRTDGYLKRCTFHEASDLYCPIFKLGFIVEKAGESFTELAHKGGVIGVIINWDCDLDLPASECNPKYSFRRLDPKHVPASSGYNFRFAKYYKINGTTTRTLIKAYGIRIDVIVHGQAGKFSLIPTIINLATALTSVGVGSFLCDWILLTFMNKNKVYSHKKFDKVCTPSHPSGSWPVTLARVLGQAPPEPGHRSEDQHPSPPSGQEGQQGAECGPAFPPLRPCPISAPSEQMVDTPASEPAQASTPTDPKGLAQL
Glutamate receptor 4 (Homo sapiens), sequence (P48058 whole entry): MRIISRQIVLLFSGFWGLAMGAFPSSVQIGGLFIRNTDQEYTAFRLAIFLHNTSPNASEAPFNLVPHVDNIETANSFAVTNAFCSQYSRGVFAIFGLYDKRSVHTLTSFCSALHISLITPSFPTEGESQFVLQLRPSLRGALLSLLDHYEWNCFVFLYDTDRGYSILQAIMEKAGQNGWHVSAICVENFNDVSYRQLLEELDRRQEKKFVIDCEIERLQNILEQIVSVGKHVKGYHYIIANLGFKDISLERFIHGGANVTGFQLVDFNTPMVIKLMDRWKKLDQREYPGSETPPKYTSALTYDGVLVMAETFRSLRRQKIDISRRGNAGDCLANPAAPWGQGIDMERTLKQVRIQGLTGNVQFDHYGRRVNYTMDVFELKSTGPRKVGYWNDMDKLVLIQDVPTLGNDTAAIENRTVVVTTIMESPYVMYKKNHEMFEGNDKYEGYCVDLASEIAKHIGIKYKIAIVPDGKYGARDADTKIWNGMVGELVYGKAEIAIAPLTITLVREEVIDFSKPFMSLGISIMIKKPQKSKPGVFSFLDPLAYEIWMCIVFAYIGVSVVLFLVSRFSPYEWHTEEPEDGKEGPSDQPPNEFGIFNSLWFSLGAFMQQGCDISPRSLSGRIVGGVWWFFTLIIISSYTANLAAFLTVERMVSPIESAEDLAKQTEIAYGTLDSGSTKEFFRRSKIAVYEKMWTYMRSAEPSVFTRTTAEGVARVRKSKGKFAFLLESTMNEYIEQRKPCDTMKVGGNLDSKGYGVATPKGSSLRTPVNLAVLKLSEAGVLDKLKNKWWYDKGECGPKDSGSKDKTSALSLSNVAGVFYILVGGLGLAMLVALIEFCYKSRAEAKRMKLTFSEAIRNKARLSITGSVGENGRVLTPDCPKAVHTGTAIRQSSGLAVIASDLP
Glutamate receptor 1 (Homo sapiens), sequence (P42261 whole entry): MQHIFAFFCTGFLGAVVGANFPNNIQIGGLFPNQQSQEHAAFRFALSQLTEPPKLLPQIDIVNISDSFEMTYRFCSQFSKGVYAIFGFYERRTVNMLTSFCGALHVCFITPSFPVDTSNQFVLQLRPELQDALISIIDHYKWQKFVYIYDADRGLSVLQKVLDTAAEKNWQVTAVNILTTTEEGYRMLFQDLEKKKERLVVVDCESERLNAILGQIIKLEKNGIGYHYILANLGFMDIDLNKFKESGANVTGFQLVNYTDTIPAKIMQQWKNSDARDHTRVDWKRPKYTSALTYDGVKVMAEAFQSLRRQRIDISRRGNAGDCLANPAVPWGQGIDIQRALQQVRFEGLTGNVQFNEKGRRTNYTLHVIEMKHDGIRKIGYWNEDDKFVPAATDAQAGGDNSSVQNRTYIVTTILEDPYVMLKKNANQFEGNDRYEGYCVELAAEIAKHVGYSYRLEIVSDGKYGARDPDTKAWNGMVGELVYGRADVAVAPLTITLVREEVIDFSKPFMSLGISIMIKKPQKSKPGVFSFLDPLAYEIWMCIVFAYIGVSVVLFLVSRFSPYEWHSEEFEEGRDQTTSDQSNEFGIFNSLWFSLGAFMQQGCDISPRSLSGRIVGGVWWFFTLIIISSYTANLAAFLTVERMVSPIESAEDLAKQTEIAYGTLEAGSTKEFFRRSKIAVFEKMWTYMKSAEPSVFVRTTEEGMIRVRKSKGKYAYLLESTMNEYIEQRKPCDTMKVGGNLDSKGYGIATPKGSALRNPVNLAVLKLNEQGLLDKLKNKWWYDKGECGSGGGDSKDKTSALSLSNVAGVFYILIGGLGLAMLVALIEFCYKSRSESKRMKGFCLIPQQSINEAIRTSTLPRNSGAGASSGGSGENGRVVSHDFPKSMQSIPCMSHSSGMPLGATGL
Glutamate receptor ionotropic, kainate 1 (Homo sapiens), sequence (P39086 whole entry): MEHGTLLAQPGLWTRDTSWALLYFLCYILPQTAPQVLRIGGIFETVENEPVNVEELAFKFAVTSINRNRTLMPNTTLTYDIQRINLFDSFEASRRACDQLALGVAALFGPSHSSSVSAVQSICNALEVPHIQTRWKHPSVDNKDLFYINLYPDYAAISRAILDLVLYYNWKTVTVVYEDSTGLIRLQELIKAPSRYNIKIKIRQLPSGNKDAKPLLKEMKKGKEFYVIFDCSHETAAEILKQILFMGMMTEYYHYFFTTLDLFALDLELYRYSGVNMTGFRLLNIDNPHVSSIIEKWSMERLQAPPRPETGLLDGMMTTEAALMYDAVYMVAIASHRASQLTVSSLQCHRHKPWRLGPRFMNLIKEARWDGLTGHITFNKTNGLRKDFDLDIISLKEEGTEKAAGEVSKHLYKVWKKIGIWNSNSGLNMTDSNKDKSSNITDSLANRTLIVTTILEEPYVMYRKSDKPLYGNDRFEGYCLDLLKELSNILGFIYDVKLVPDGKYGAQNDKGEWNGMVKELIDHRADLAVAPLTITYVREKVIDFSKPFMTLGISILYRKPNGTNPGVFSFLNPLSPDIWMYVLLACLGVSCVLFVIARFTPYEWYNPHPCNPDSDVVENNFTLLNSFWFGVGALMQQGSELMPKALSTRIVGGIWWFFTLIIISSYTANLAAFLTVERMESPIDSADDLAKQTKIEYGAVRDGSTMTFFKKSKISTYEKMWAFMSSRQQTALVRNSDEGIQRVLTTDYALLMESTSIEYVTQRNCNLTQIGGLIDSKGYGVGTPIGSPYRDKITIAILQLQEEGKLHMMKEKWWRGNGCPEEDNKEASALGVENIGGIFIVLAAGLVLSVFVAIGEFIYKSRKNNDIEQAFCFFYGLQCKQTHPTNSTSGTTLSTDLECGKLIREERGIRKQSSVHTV
5-hydroxytryptamine receptor 6, sequence (P50406 whole entry): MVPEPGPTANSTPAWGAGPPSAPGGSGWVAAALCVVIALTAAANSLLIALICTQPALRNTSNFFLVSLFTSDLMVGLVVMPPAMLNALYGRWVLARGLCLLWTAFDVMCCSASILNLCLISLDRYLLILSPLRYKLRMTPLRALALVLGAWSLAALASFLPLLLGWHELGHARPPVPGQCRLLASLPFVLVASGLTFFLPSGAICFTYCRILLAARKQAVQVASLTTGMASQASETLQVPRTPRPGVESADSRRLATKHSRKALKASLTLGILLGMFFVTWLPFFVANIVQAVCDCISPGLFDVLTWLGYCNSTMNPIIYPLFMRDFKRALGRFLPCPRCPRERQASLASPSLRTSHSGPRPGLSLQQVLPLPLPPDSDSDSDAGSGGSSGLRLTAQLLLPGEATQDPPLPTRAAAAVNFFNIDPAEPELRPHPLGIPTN
Glutamate receptor 2 (Homo sapiens), sequence (P42262 whole entry): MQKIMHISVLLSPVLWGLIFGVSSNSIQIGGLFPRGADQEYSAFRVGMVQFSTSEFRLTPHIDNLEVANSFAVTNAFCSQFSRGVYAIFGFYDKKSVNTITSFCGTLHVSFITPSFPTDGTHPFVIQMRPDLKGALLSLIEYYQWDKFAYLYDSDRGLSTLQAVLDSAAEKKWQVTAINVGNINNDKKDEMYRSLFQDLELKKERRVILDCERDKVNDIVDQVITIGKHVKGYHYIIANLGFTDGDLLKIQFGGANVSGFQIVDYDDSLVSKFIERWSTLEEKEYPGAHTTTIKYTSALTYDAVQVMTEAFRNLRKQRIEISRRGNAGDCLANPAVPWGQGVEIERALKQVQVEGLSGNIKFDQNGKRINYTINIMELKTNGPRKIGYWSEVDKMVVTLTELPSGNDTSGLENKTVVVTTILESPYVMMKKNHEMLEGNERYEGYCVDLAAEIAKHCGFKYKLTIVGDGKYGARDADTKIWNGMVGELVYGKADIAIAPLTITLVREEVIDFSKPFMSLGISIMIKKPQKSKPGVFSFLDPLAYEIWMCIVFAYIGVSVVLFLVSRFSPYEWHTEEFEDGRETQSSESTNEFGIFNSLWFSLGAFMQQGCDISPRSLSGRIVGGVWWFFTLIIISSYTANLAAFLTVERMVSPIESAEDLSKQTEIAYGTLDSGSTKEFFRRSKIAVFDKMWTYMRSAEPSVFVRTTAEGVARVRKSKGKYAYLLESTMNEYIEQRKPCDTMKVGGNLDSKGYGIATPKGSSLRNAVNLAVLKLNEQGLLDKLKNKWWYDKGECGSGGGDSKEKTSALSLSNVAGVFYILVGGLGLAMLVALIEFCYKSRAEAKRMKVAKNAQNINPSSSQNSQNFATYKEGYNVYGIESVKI
P2X purinoceptor 2 (Rattus norvegicus), sequence (P49653 whole entry): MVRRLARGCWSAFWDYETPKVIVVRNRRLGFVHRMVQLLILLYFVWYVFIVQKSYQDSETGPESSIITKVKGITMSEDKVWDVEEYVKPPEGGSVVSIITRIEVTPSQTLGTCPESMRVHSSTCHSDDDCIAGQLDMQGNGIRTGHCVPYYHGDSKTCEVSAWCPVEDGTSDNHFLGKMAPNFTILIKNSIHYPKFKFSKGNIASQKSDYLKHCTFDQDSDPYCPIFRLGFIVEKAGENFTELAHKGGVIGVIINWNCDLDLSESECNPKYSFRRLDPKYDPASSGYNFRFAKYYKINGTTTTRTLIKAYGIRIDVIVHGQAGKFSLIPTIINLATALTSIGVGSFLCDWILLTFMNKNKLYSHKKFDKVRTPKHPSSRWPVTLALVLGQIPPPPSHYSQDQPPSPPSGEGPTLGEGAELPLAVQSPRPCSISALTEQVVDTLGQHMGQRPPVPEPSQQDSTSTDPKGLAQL

Usually Ki stands for the equilibrium dissociation constant of an inhibitor or competing ligand from its target. For the compound `O=C(O)/C=C/C(=O)N1N=C(c2c(-c3ccc(Br)cc3)c3ccccc3[nH]c2=O)CC1c1ccc(Cl)cc1` (racemic), in the data set with Plasma, the Stability entry is “Stable”. Besides, the Ki (at Mu-type opioid receptor; in data set [1]) was more than 10 µM throughout. For the same compound, the inhibition entry in the data set filed under Homo sapiens [2], in the data set filed under Homo sapiens [3] and in the data set filed under Homo sapiens [4] was “inactive” in each case. Besides, the Ratio IC50 in the data set filed under Rattus norvegicus [5] came to 63; in the data set listed under Rattus norvegicus [6], 23. The residual activity in data set [7] stood at 3.1%; in [8], 96%; in data set [9], 100%; in data set [10] it was 97%; in data set [11], 96%; in [12], 99%. Besides, the residual activity worked out at 100% in data set [13], 95% with Oocyte and 98% in data set [14].

The term Papp denotes the rate of passage across a membrane or cell layer, normalised by area and donor concentration. By solubility (kinetic) is commonly meant solubility judged after dilution from a stock solution rather than from solid. As for `O=C(O)CCC(=O)N1N=C(c2c(-c3ccc(Cl)cc3)c3ccccc3[nH]c2=O)CC1c1ccc(Cl)cc1` (racemic), the t1/2 with Liver microsomes [15] was more than 1 h. The compound also had a CLint in the data set with Liver microsomes [16] of less than 20 µL/min/mg. The figures for the Stability in the data set with Liver microsomes [17], in the data set on Liver microsomes [18] and in the data set with Plasma were 86%, 100% and “Stable”, respectively. Moreover, the Drug recovery in the data set on MDCK [19] is 76%; with MDCK [21], 73%. Moreover, the apparent permeability (Papp) with MDCK [20] stood at 25.6 ×10⁻⁶ cm/s; with MDCK [22] it was 0.47 ×10⁻⁶ cm/s. The compound also displayed a solubility (kinetic) in data set [23] of more than 80 µM. The inhibition constant Ki (at Histamine H2 receptor; in [1]) was more than 10 µM each time. For the same compound, the results for the Ratio IC50 in the data set filed under Rattus norvegicus [5] and in the data set listed under Rattus norvegicus [6] were 50 and 48, respectively. Also, the residual activity came out at 97% in data set [8]; 97% in data set [9]; 96% in data set [10]; 98% in data set [11]; 97% in data set [12]; 113% in [13]. Further, the residual activity with Oocyte stood at 97%; in [14], 94%.
